PRMT1 FP inh = inhibitors of human PRMT1 | inhibition, % at 2.79 µM | hit rate 1.3% among 370,000 | Q99873 | recombinant PRMT1, activity-based probe fluorescence polarization;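 active = inhibition above about 21% made by adding two undisclosed values, limit read from the data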
TDP2 absorb = blocks human TDP2 phosphodiesterase activity | O95551 | recombinant TDP2, T5PNP hydrolysis, p-nitrophenol absorbance 415 nm | inhibition, % at 12.8 µM | hit rate 0.34% among 370,000;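 active = inhibition above the mean of all tested compounds plus 3 SD, set per campaign, cut at about 25% in these data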
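System – recombinant human TDP2 · Quantity – TDP2 enzyme at 120 nM final · Doses – single concentration, 12.8 µM nominal, with 1% DMSO · Incubation – 2 h at 37 °C · Measured by – epi absorbance of p-nitrophenol freed from T5PNP by hydrolysis · Read-out – % inhibition relative to enzyme-containing and enzyme-free wells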
UHRF1 binding = human UHRF1 methylated DNA binding inhibitors. UHRF1 binding to methylated oligo, TR-FRET. Q96T88. hit rate 0.75% among 370,000. inhibition, % at 4.4 µM; in the data active = inhibition above about 21%;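 also: UHRF1 SRA domain binding a hemimethylated CpG hairpin DNA probe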
Target sequence (Q96T88 whole entry, looked up, the tested form may be a part): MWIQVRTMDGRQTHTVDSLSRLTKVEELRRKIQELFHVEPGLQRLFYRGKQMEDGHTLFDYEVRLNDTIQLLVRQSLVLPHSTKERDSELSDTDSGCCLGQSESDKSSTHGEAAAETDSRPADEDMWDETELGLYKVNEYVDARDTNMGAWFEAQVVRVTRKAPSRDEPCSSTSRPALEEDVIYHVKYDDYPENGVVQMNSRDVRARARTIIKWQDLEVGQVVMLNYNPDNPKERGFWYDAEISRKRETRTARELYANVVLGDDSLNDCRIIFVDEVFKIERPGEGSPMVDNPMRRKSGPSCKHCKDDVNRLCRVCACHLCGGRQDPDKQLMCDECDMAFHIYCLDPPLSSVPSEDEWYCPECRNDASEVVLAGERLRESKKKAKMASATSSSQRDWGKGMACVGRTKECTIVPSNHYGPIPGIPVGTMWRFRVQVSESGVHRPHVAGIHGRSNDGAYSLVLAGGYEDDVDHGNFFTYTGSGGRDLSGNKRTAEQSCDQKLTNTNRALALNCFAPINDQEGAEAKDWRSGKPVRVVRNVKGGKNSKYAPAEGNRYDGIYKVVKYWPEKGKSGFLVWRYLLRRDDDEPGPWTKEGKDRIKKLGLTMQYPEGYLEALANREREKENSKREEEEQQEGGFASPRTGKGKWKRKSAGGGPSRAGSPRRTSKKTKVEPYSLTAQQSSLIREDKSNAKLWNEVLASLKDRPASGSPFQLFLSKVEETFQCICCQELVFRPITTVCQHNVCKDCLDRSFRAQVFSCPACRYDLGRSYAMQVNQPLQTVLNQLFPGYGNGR
SIAE primary = inhibitors of human sialic acid acetylesterase SIAE | Q9HAT2 | inhibition, % at 9.66 µM | AID 1053197 | SIAE FP-Rh probe binding, fluorescence polarization | hit rate 0.69% among 370,000;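 active = inhibition above a cutoff: mean of compounds within the control limits plus 3 SD of those, cut at about 17% in these data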
MBD2 DNA inh = blocks human MBD2 binding to methylated DNA; Q9UBB5; TR-FRET, MBD2 binding to methylated oligonucleotide; inhibition, % at 4.4 µM; hit rate 0.31% among 370,000; AID 686964; in the data active = inhibition above about 13%
LEDGF integ inh = blocks HIV-1 LEDGF/p75-dependent DNA integration; inhibition, % at 3.7 µM; hit rate 0.64% among 370,000; TR-FRET IN-LEDGF/p75 DNA integration, Eu/Cy5;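 active = inhibition above the screen-wide mean plus 3 SD, cut at about 13% in these data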;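 also: signal is the Cy5 over europium emission ratio at 671 and 618 nm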
PRMT1 confirm = PRMT1 (human) inhibition, FP confirmation. hit rate 42% among 3,300. AID 687036. inhibition, % at 2.79 µM. recombinant His-PRMT1, activity-based probe fluorescence polarization. shares compounds with PRMT1 FP inh;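 active = mean inhibition across replicates above the hit cutoff derived for the earlier primary screen, cut at about 22% in these data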
A number is an active result; – = inactive; · = not tested or not shown. A selection: hits, their analogues and other compounds. The true share with any hit is near 3.3%.

SMILES	PRMT1 FP inh	TDP2 absorb	UHRF1 binding	SIAE primary	MBD2 DNA inh	LEDGF integ inh	PRMT1 confirm
COC(=O)[C@]12C[C@H](CC(=O)NCc3cccc4ccccc34)C(=O)N(Cc3ccc(Cl)cc3Cl)C1=C[C@H](C(C)(C)C)O[C@@H]2C	–	–	–	–	–	–	·
Cc1ccc(S(=O)(=O)NCC(=O)OCN2C(=O)c3ccccc3C2=O)cc1	–	–	–	–	–	–	·
CCC(=O)Nc1ccc(NC(=S)NC(=O)/C=C/c2ccco2)cc1	–	–	–	–	–	–	·
O=C1C=CC(=O)N1c1ccccc1N1C(=O)C=CC1=O	93	–	–	–	–	–	90
CCN(Cc1ccccc1)c1ccc(/C=C(\C#N)c2ccccn2)cc1	57.4	–	–	–	–	–	–
CCCC(=O)N1CCCC1(C)C(=O)Nc1ccc(C)c(C)c1 (stereo not given)	–	–	–	–	–	–	·
Cc1cc(=O)[nH]c(SCc2nnnn2-c2ccc(Cl)cc2)n1	36.8	–	–	–	–	–	55.2
O=CN1CCc2scc[n+]2-c2ccccc21	40.9	–	–	–	–	–	29.9
Cc1nn(C)c(Sc2ccccc2N)c1[N+](=O)[O-]	71	–	–	–	–	–	52
Nc1[nH]c(C(=O)c2ccccc2)c(-c2cccnc2)c1C(=O)NCCc1c[nH]c2ccccc12	–	–	–	–	–	–	·
CC(=O)Nc1c(O)nc(SCC(=O)Nc2c(C)cccc2C)[nH]c1=O	57.1	–	–	–	–	–	25.4
CCn1c(SCc2ccccc2Cl)nnc1-c1ccccc1OC	–	–	–	–	–	–	·
Cc1cc(C)cc(NC(=O)N2CCN(Cc3nc4ccccc4c(=O)[nH]3)CC2)c1	–	–	–	–	–	–	·
Cc1cccc(CCNC(=O)Cn2ncc3c2-c2cc(C)ccc2OC3)c1	–	–	–	–	–	–	·
CCCCn1c(N)c(-c2nc3ccccc3o2)c2c([N+](=O)[O-])nn(CC)c(=O)c21	–	–	–	–	–	–	·
CC(C)[C@H]1C=C(C(=O)O)O[C@@H](OCc2ccc(CO)cc2)C1	–	–	–	–	–	–	·
O=C(Nc1ccccc1)N1CCc2scc[n+]2-c2ccccc21	55.9	–	–	–	–	–	–
Cc1cc(NC(=O)c2ccc(NS(=O)(=O)c3ccccc3F)cc2)no1	–	–	–	–	–	–	·
O=[N+]([O-])c1cc(-c2ccc(/C=N/c3nc4ccccn4c3-c3ccco3)o2)ccc1Cl	40.8	–	–	–	–	–	–
C[n+]1c2n(c3ccccc31)N=C(c1ccc(Cl)cc1)CS2	40	–	–	–	–	–	–
COc1ccc(N2C(=O)CC(NCc3cccc(F)c3)C2=O)cc1 (stereo not given)	55	–	–	–	–	–	–
c1ccc(-c2cccc3[nH]cc(-c4ccccc4)c23)cc1	–	–	–	–	–	–	·
O=C1C=C(C2CCCCC2)C(=O)c2ccccc21	30.9	–	–	–	–	–	–
CC(=O)N(\C=C/C=C/C=C1\Sc2ccccc2C1=O)c1ccccc1	46	–	–	–	–	–	26
O=C(O)c1ccc(-c2ccco2)n1Cc1ccccc1	29.2	–	–	–	–	–	–
Cc1ccc(C(=O)NCCCNC(=O)c2ccco2)cc1	–	–	–	–	–	–	·
Cc1ccccc1C(=O)NC1CCCCN(C(C)C)C1=O (stereo not given)	–	–	–	–	–	–	·
COc1ccc(N2C(=O)CS(=O)C(c3ccccc3)C2=O)cc1 (stereo not given)	95.0	–	–	–	–	–	97.2
CN1C(=O)CC(=O)N(C)c2cc(S(=O)(=O)N(C)Cc3ccccc3)ccc21	54.2	–	–	–	–	–	36.3
COc1ccc(O)c(/C=c2/sc3nc4cc(C)c(C)cc4n3c2=O)c1	39	–	–	–	–	–	70

Compound activity deposited in PubChem BioAssay by The Scripps Research Institute Molecular Screening Center.
